# According to ChEMBL document CHEMBL2203081 (Bioorg Med Chem Lett, 2012):
# Calls of active or inactive are those of the source. No cut-off for these calls is given here.
# What was measured:
# [1] = biological target: Mitogen-activated protein kinase 1 (Homo sapiens) (UniProt P28482); test: Inhibition of ERK2 assessed as residual activity at 1 uM
# Outline: (§1)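 Radioactivity-based enzymatic activity assay of the named kinase, run as part of a 131-kinase specificity panel at the National Centre for Protein Kinase Profiling (Dundee). Residual activity was read at the stated single inhibitor concentration.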
# [2] = biological target: Protein kinase C iota type (Homo sapiens) (UniProt P41743); test: Inhibition of PRKCI assessed as residual activity at 10 uM relative to control
# Mus musculus = test: Inhibition of LRRK2 in mouse assessed as inhibition of Ser910 autophosphorylation in brain at 100 mg/kg, ip by immunoblot method; assay type: functional, organism-based; parameters: dose 100 mg/kg
# [3] = biological target: Serine/threonine-protein kinase LATS2 (Homo sapiens) (UniProt Q9NRM7); test: Inhibition of LATS2 assessed as residual activity at 10 uM relative to control
# [4] = biological target: Mitogen-activated protein kinase kinase kinase 9 (Homo sapiens) (UniProt P80192); test: Inhibition of MLK1 assessed as residual activity at 1 uM
# Chain of Mitogen-activated protein kinase kinase kinase 9 (Homo sapiens) (P80192 whole entry, looked up): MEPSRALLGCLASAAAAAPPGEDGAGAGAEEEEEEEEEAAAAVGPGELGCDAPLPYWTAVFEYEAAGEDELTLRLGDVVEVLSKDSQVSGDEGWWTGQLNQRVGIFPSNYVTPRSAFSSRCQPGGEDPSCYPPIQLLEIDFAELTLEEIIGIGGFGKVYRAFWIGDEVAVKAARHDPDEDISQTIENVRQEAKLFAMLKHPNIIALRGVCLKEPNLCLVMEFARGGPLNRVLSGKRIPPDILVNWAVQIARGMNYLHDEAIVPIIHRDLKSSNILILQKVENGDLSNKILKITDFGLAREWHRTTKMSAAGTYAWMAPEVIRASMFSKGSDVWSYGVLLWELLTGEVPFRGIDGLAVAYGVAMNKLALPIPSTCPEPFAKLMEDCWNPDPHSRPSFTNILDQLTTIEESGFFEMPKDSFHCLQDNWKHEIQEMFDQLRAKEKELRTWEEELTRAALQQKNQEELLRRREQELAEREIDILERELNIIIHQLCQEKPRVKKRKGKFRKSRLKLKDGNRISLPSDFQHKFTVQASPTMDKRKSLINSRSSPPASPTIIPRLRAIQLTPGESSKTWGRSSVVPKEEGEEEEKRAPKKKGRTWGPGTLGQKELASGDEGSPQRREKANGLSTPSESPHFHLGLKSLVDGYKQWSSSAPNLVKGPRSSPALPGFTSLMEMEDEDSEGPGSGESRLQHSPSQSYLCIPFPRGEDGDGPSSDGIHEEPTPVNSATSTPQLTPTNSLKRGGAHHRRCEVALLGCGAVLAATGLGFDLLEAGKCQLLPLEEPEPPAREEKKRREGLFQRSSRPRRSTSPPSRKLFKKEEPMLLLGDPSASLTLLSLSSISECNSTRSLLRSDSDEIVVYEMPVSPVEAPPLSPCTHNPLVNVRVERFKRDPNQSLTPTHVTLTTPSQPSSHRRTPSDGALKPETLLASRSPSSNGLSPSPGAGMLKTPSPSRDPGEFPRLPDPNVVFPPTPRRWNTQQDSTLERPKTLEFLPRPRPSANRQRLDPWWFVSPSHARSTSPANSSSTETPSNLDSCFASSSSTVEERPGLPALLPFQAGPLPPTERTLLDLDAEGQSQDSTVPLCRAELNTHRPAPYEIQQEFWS
# [5] = biological target: Homeodomain-interacting protein kinase 1 (Homo sapiens) (UniProt Q86Z02); test: Inhibition of HIPK1 assessed as residual activity at 10 uM; outline: as §1
# [6] = biological target: T1, Serine/threonine-protein kinase D1 (Homo sapiens) (UniProt Q15139); test: Inhibition of PKD1 assessed as residual activity at 10 uM
# T1 sequence (whole entry): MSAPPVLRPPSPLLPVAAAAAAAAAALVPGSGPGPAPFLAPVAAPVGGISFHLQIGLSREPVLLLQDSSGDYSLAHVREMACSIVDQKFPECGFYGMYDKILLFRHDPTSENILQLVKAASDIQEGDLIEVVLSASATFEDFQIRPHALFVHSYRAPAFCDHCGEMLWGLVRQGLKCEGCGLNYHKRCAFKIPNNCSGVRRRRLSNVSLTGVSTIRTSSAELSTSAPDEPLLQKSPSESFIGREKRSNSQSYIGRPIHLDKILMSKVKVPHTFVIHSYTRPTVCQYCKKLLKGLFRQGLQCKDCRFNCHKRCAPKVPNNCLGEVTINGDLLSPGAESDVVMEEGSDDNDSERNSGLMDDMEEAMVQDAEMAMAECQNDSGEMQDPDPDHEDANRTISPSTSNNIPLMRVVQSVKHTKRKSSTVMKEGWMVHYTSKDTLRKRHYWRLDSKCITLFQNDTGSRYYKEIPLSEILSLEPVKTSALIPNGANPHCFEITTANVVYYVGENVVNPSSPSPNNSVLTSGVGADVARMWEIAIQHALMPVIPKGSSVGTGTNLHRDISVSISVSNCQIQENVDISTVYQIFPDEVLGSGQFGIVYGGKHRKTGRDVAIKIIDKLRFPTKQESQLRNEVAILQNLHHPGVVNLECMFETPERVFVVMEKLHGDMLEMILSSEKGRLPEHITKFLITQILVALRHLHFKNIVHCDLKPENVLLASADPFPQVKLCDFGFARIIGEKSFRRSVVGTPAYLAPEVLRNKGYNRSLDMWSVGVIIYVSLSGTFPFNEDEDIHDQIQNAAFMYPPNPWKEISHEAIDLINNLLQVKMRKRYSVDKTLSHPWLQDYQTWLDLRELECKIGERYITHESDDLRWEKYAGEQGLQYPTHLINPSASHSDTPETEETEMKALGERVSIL
# [7] = biological target: Serine/threonine-protein kinase MRCK alpha (Homo sapiens) (UniProt Q5VT25); test: Inhibition of MRCKA assessed as residual activity at 10 uM relative to control
# [8] = biological target: SRSF protein kinase 1 (Homo sapiens) (UniProt Q96SB4); test: Inhibition of SRPK1 assessed as residual activity at 1 uM
# Chain of SRSF protein kinase 1 (Homo sapiens) (Q96SB4 whole entry): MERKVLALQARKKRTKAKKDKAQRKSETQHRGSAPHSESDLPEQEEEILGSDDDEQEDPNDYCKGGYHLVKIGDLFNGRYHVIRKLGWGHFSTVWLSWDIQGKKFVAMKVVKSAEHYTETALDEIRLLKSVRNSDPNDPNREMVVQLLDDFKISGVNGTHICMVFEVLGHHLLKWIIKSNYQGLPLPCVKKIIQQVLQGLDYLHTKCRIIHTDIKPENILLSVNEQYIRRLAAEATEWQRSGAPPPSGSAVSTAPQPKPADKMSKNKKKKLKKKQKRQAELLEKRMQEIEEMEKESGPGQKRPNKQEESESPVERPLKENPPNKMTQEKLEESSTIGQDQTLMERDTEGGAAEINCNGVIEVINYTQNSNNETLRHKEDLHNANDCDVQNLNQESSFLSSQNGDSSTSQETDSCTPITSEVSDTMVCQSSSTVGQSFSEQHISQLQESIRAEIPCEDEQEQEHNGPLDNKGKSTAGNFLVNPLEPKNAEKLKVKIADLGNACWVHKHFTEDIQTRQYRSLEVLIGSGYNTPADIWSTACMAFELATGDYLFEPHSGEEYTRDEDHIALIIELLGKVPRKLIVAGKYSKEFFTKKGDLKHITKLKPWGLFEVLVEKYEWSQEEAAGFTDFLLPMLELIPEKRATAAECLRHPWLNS
# [9] = biological target: Serine/threonine-protein kinase WNK1 (Homo sapiens) (UniProt Q9H4A3); test: Inhibition of WNK1 assessed as residual activity at 10 uM relative to control
# Chain of Serine/threonine-protein kinase WNK1 (Homo sapiens) (Q9H4A3 whole entry, looked up): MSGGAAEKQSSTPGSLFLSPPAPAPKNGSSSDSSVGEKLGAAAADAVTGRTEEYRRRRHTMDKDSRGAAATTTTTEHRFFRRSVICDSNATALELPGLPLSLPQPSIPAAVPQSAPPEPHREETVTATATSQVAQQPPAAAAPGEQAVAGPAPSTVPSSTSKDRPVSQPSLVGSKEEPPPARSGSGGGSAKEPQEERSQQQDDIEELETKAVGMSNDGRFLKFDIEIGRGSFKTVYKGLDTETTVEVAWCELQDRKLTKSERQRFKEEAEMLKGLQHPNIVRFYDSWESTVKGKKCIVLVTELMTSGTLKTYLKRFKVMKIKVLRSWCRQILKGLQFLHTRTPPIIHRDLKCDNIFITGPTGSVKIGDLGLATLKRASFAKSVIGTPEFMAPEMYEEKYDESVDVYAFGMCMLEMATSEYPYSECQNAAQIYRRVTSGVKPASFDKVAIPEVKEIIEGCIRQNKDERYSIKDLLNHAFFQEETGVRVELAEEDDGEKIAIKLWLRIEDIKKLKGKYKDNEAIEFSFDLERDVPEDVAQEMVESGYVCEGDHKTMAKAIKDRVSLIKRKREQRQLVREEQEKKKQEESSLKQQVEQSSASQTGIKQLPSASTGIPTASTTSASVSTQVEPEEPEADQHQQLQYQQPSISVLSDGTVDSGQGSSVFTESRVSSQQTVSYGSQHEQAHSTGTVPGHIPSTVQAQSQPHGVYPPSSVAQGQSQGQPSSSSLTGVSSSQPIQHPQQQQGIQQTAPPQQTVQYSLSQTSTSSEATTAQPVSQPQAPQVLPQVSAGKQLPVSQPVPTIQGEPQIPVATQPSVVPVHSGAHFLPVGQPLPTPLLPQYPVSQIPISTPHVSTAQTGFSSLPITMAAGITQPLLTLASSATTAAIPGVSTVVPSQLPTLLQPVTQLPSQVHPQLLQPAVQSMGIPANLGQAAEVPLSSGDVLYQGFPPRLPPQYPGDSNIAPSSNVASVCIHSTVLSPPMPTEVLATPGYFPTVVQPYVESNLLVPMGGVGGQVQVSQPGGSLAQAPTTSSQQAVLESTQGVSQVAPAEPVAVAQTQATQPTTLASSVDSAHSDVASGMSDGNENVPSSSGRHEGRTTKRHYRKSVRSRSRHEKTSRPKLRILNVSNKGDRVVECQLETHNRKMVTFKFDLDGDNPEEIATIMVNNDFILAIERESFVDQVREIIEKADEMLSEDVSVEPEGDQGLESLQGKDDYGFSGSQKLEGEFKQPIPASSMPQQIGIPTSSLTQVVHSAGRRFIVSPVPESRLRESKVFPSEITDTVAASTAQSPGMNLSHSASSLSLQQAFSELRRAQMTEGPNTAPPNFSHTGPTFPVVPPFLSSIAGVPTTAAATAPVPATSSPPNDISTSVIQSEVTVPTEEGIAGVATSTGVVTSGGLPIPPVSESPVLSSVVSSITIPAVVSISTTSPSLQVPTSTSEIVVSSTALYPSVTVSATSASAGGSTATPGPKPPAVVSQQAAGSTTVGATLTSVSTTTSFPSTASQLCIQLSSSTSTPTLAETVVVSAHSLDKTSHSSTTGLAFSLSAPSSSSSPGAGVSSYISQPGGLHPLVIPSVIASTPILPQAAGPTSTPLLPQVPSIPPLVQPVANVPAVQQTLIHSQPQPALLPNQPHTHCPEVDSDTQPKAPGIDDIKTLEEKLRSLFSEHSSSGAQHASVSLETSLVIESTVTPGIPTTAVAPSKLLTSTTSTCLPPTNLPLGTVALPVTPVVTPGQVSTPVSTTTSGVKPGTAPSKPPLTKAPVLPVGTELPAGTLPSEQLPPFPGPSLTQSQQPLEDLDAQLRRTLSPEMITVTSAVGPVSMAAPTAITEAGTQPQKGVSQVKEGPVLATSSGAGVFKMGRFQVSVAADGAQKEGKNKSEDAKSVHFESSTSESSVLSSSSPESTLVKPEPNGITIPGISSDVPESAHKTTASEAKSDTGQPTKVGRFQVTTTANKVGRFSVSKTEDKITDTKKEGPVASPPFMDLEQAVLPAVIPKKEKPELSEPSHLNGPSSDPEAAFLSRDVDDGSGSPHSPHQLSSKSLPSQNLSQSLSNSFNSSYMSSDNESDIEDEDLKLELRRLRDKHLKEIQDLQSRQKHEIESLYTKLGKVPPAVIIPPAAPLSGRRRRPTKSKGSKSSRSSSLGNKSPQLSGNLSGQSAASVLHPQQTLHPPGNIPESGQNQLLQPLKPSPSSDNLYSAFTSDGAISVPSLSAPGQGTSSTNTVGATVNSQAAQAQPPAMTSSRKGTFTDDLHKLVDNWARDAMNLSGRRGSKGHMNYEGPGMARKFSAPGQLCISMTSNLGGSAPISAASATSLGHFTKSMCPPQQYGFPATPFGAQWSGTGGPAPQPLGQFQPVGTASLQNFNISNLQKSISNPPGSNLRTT
# [10] = biological target: Calcium/calmodulin-dependent protein kinase type II subunit delta (Homo sapiens) (UniProt Q13557); test: Inhibition of CAMK2D assessed as residual activity at 10 uM relative to control
# Chain of Calcium/calmodulin-dependent protein kinase type II subunit delta (Homo sapiens) (Q13557 whole entry): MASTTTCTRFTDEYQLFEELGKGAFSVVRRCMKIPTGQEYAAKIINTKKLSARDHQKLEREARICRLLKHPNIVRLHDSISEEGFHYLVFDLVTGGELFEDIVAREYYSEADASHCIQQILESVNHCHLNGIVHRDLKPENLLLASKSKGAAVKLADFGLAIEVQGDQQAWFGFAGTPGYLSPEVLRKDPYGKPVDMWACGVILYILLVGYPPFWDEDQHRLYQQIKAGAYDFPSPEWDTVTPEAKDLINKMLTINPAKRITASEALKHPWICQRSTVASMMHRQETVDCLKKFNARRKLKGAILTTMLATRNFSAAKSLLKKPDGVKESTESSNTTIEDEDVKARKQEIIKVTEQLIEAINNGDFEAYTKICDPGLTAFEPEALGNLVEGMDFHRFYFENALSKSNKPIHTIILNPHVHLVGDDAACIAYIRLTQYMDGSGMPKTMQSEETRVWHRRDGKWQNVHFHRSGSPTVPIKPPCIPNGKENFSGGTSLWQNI
# [11] = biological target: Serine/threonine-protein kinase SIK1 (Homo sapiens) (UniProt P57059); test: Inhibition of SIK assessed as residual activity at 10 uM relative to control
# [12] = biological target: Casein kinase I isoform gamma-3 (Homo sapiens) (UniProt Q9Y6M4); test: Inhibition of CSNK1G3 assessed as residual activity at 10 uM relative to control
# Outline: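 Competition kinase-binding assay (KINOMEscan) across a non-redundant panel of 329 kinases beyond the radiometric panel; residual binding expressed relative to control.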
# [13] = biological target: Mitogen-activated protein kinase kinase kinase 9 (Homo sapiens) (UniProt P80192); test: Inhibition of MLK1 assessed as residual activity at 10 uM relative to control
# [14] = biological target: NT-3 growth factor receptor (Homo sapiens) (UniProt Q16288); test: Inhibition of TRKC assessed as residual activity at 10 uM relative to control
# [15] = biological target: Macrophage-stimulating protein receptor (Homo sapiens) (UniProt Q04912); test: Inhibition of MST1R assessed as residual activity at 10 uM relative to control
# [16] = biological target: Tyrosine-protein kinase Lck (Homo sapiens) (UniProt P06239); test: Inhibition of Lck assessed as residual activity at 1 uM
# [17] = biological target: Serine/threonine-protein kinase WNK1 (Homo sapiens) (UniProt Q9H4A3); test: Inhibition of WNK1 assessed as residual activity at 1 uM
# [18] = biological target: Serine/threonine-protein kinase SIK2 (Homo sapiens) (UniProt Q9H0K1); test: Inhibition of SIK2 assessed as residual activity at 10 uM
# [19] = biological target: RAC-gamma serine/threonine-protein kinase (Homo sapiens) (UniProt Q9Y243); test: Inhibition of AKT3 assessed as residual activity at 10 uM relative to control
# [20] = biological target: T2, Mitogen-activated protein kinase kinase kinase 7 (Homo sapiens) (UniProt O43318); test: Inhibition of TAK1 assessed as residual activity at 10 uM relative to control
# T2 sequence (whole entry): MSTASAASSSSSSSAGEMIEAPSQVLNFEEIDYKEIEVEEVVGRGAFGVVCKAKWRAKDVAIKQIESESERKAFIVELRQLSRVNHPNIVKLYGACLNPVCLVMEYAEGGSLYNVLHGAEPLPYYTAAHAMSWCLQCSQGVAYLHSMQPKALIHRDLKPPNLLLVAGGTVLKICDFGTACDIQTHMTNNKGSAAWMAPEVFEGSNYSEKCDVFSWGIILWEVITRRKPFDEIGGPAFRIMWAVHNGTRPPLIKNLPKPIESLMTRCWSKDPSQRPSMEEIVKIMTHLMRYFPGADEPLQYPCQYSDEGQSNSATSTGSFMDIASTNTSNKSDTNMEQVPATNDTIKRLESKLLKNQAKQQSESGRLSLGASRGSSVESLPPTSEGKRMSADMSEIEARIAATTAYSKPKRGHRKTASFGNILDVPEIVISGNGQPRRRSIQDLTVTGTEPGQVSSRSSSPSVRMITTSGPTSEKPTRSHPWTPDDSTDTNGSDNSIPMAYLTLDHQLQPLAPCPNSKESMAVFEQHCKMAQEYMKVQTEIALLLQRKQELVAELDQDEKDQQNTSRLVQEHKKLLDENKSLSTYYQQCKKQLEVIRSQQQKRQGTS
# Chain of Mitogen-activated protein kinase 1 (Homo sapiens) (P28482 whole entry): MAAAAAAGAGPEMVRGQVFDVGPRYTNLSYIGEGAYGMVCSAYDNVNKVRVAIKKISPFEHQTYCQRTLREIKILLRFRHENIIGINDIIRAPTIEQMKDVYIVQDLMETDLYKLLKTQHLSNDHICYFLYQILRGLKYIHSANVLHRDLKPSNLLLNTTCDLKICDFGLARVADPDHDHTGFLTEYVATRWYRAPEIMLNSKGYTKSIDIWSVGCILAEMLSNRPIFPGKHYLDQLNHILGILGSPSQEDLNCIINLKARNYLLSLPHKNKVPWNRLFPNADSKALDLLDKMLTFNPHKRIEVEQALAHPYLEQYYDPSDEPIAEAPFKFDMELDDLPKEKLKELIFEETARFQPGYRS
smiles,measurement,setting,value
O=C(Nc1cccnc1)c1cc(-c2ccnc(F)c2)ccc1OCc1ccccc1,Activity,[1],104%
same,Activity,[2],73%
same,inhibition,Mus musculus,inactive
same,Activity,[3],32%
same,Activity,[4],69%
same,Activity,[5],61%
same,Activity,[6],76%
same,Activity,[7],56%
same,Activity,[8],61%
same,Activity,[9],61%
same,Activity,[10],64%
same,Activity,[11],46%
same,Activity,[12],26%
same,Activity,[13],74%
same,Activity,[14],62%
same,Activity,[15],17%
same,Activity,[16],113%
same,Activity,[17],104%
same,Activity,[18],111%
same,Activity,[19],51%
same,Activity,[20],59%
